Measurements reported in ChEMBL document CHEMBL4145444, “Investigating the structure-activity relationships of N'-[(5-nitrofuran-2-yl) methylene] substituted hydrazides against Trypanosoma cruzi to design novel active compounds” (Eur J Med Chem, 2018).
Activity calls are given as the source filed them. The rule behind the calls is not given here.

System: Trypanosoma cruzi
Experiment: Antitrypanosomal activity Trypanosoma cruzi Y Tc2 epimastigotes measured after 72 hrs
Format: functional, organism-based
Conditions: not given
Method in brief: (§1)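 Exponentially growing epimastigotes (1.0*10^7 parasites/mL) cultured in LIT-FCS medium with compound from 0.4 to 300.0 µM, added from DMSO stock (DMSO ≤1.0%), 72 h at 28 °C. Viable parasites read by absorbance at 562 nm. PGI computed against untreated culture after subtracting compound/medium blanks. IC50 from sigmoid dose-response fit using at least six concentrations. Triplicates, at least two independent experiments.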

Row | log1/IC50 | SMILES
1 | 5.59 | CCCCCc1ccc(C(=O)N/N=C/c2ccc([N+](=O)[O-])o2)cc1
2 | 5.03 | CCOC(=O)N/N=C/c1ccc([N+](=O)[O-])o1
3 | 5.83 | CCCCCCCOc1ccc(C(=O)N/N=C/c2ccc([N+](=O)[O-])o2)cc1
4 | 5.86 | CCCCCCCc1ccc(C(=O)N/N=C/c2ccc([N+](=O)[O-])o2)cc1
5 | 5.6 | CCCCCC1CCC(C(=O)N/N=C/c2ccc([N+](=O)[O-])o2)CC1 (configuration not stated)

Same assay, conditions: Trypanosoma cruzi, Y, 72 h

Row | IC50 [µM] | SMILES
6 | 2.55 | CCCCCc1ccc(C(=O)N/N=C/c2ccc([N+](=O)[O-])o2)cc1
7 | 9.28 | CCOC(=O)N/N=C/c1ccc([N+](=O)[O-])o1
8 | 1.47 | CCCCCCCOc1ccc(C(=O)N/N=C/c2ccc([N+](=O)[O-])o2)cc1
9 | 1.37 | CCCCCCCc1ccc(C(=O)N/N=C/c2ccc([N+](=O)[O-])o2)cc1
10 | 2.5 | CCCCCC1CCC(C(=O)N/N=C/c2ccc([N+](=O)[O-])o2)CC1 (configuration not stated)

System: not listed separately
Experiment: Cytotoxicity against human U2OS cells assessed as reduction in cell viability
Format: cell-based
Conditions: not given

Row | SMILES | CC50 [µM]
11 | CCCCCc1ccc(C(=O)N/N=C/c2ccc([N+](=O)[O-])o2)cc1 | > 200
12 | CCCCCCCOc1ccc(C(=O)N/N=C/c2ccc([N+](=O)[O-])o2)cc1 | > 200
13 | CCCCCCCc1ccc(C(=O)N/N=C/c2ccc([N+](=O)[O-])o2)cc1 | > 200
14 | CCCCCC1CCC(C(=O)N/N=C/c2ccc([N+](=O)[O-])o2)CC1 (configuration not stated) | > 200

System: Trypanosoma cruzi
Experiment: Antitrypanosomal activity against Trypanosoma cruzi Y Tc2 amastigotes infected in human U2OS cells at 1.56 uM after 72 hrs by Draq5 staining based HCS analysis
Format: functional, organism-based
Conditions: not given

Row | SMILES | Activity
15 | CCCCCCCc1ccc(C(=O)N/N=C/c2ccc([N+](=O)[O-])o2)cc1 | Active

System: Trypanosoma cruzi
Experiment: Antitrypanosomal activity against Trypanosoma cruzi Silvio X10 cl1 Tc1 epimastigotes measured after 72 hrs
Format: functional, organism-based
Conditions: not given
Method in brief: as §1, with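 “°C.” for “°C. Viable parasites read by absorbance at 562 nm.”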

Row | SMILES | log1/IC50
16 | CCCCCc1ccc(C(=O)N/N=C/c2ccc([N+](=O)[O-])o2)cc1 | 5.42
17 | CCOC(=O)N/N=C/c1ccc([N+](=O)[O-])o1 | 4.95
18 | CCCCCCCOc1ccc(C(=O)N/N=C/c2ccc([N+](=O)[O-])o2)cc1 | 5.7
19 | CCCCCCCc1ccc(C(=O)N/N=C/c2ccc([N+](=O)[O-])o2)cc1 | 5.7
20 | CCCCCC1CCC(C(=O)N/N=C/c2ccc([N+](=O)[O-])o2)CC1 (configuration not stated) | 5.64

Same assay, conditions: Trypanosoma cruzi, Silvio X10 cl1, 72 h

Row | SMILES | IC50 [µM]
21 | CCCCCc1ccc(C(=O)N/N=C/c2ccc([N+](=O)[O-])o2)cc1 | 3.77
22 | CCOC(=O)N/N=C/c1ccc([N+](=O)[O-])o1 | 11.3
23 | CCCCCCCOc1ccc(C(=O)N/N=C/c2ccc([N+](=O)[O-])o2)cc1 | 1.99
24 | CCCCCCCc1ccc(C(=O)N/N=C/c2ccc([N+](=O)[O-])o2)cc1 | 1.98
25 | CCCCCC1CCC(C(=O)N/N=C/c2ccc([N+](=O)[O-])o2)CC1 (configuration not stated) | 2.3

System: Trypanosoma cruzi
Experiment: Antitrypanosomal activity Trypanosoma cruzi Bug 2149 cl10 Tc5 epimastigotes measured after 72 hrs
Format: functional, organism-based
Conditions: not given
Method in brief: as §1, with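 “°C.” for “°C. Viable parasites read by absorbance at 562 nm.”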

Row | SMILES | log1/IC50
26 | CCCCCc1ccc(C(=O)N/N=C/c2ccc([N+](=O)[O-])o2)cc1 | 5.7
27 | CCOC(=O)N/N=C/c1ccc([N+](=O)[O-])o1 | 5.16
28 | CCCCCCCOc1ccc(C(=O)N/N=C/c2ccc([N+](=O)[O-])o2)cc1 | 6.07
29 | CCCCCCCc1ccc(C(=O)N/N=C/c2ccc([N+](=O)[O-])o2)cc1 | 6.17
30 | CCCCCC1CCC(C(=O)N/N=C/c2ccc([N+](=O)[O-])o2)CC1 (configuration not stated) | 5.9

Same assay, conditions: Trypanosoma cruzi, Bug 2149 cl10, CL1-0, 72 h

Row | SMILES | IC50 [µM]
31 | CCCCCc1ccc(C(=O)N/N=C/c2ccc([N+](=O)[O-])o2)cc1 | 1.99
32 | CCOC(=O)N/N=C/c1ccc([N+](=O)[O-])o1 | 6.92
33 | CCCCCCCOc1ccc(C(=O)N/N=C/c2ccc([N+](=O)[O-])o2)cc1 | 0.85
34 | CCCCCCCc1ccc(C(=O)N/N=C/c2ccc([N+](=O)[O-])o2)cc1 | 0.67
35 | CCCCCC1CCC(C(=O)N/N=C/c2ccc([N+](=O)[O-])o2)CC1 (configuration not stated) | 1.27

System: Trypanosoma cruzi
Experiment: Antitrypanosomal activity against Trypanosoma cruzi Colombiana Tc1 epimastigotes measured after 72 hrs
Format: functional, organism-based
Conditions: not given
Method in brief: as §1

Row | SMILES | log1/IC50
36 | CCCCCc1ccc(C(=O)N/N=C/c2ccc([N+](=O)[O-])o2)cc1 | 5.75
37 | CCOC(=O)N/N=C/c1ccc([N+](=O)[O-])o1 | 5.15
38 | CCCCCCCOc1ccc(C(=O)N/N=C/c2ccc([N+](=O)[O-])o2)cc1 | 5.96
39 | CCCCCCCc1ccc(C(=O)N/N=C/c2ccc([N+](=O)[O-])o2)cc1 | 5.98
40 | CCCCCC1CCC(C(=O)N/N=C/c2ccc([N+](=O)[O-])o2)CC1 (configuration not stated) | 5.83

Same assay, conditions: Trypanosoma cruzi, Colombiana, 72 h

Row | SMILES | IC50 [µM]
41 | CCCCCc1ccc(C(=O)N/N=C/c2ccc([N+](=O)[O-])o2)cc1 | 1.76
42 | CCOC(=O)N/N=C/c1ccc([N+](=O)[O-])o1 | 7.07
43 | CCCCCCCOc1ccc(C(=O)N/N=C/c2ccc([N+](=O)[O-])o2)cc1 | 1.09
44 | CCCCCCCc1ccc(C(=O)N/N=C/c2ccc([N+](=O)[O-])o2)cc1 | 1.05
45 | CCCCCC1CCC(C(=O)N/N=C/c2ccc([N+](=O)[O-])o2)CC1 (configuration not stated) | 1.47

System: Trypanosoma cruzi
Experiment: Potency index, ratio of benznidazole IC50 to compound IC50 for antitrypanosomal activity against Trypanosoma cruzi Y Tc2 amastigotes infected in human U2OS cells
Format: functional
Conditions: not given

Row | SMILES | Ratio IC50
46 | CCCCCc1ccc(C(=O)N/N=C/c2ccc([N+](=O)[O-])o2)cc1 | 70
47 | CCCCCCCOc1ccc(C(=O)N/N=C/c2ccc([N+](=O)[O-])o2)cc1 | 70
48 | CCCCCCCc1ccc(C(=O)N/N=C/c2ccc([N+](=O)[O-])o2)cc1 | 70

System: Trypanosoma cruzi
Experiment: Antitrypanosomal activity against Trypanosoma cruzi Y Tc2 amastigotes infected in human U2OS cells after 72 hrs by Draq5 staining based HCS analysis
Format: functional, organism-based
Conditions: not given
Method in brief: (§2)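 U2OS cells (700/well, high-glucose DME, 10% FBS) seeded and incubated 24 h. Then infected with 2,800 Y-strain trypomastigotes harvested from LLC-MK2 cells. On day 3, 14-point 2-fold dilutions added, top 200 μM, 1% DMSO, 72 h. Fixed in 4% PFA, Draq5 stained, imaged at 20x. Infection ratio normalized to DMSO-mock infected and uninfected controls. IC50 by sigmoidal variable-slope fit. Doublets, duplicate experiments.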

Row | IC50 [µM] | SMILES
49 | 0.96 | CCCCCc1ccc(C(=O)N/N=C/c2ccc([N+](=O)[O-])o2)cc1
50 | 0.88 | CCCCCCCOc1ccc(C(=O)N/N=C/c2ccc([N+](=O)[O-])o2)cc1
51 | 0.82 | CCCCCCCc1ccc(C(=O)N/N=C/c2ccc([N+](=O)[O-])o2)cc1
52 | 1.66 | CCCCCC1CCC(C(=O)N/N=C/c2ccc([N+](=O)[O-])o2)CC1 (configuration not stated)

System: Trypanosoma cruzi
Experiment: Antitrypanosomal activity against Trypanosoma cruzi Colombiana Tc1 trypamastigotes infected in monkey LLC-MK2 cells assessed as inhibition of parasite viability by measuring motility at 1 uM after 20 hrs by light microscopic method relative to control
Format: functional
Conditions: LLC-MK2, 20 h
Method in brief: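 Colombiana trypomastigotes, centrifuged at 7,000 rpm at 4 °C, resuspended at 10^6/mL in DME with 2% FCS. Exposed to 1 μM compound, 0.5% DMSO final, 20 h at 37 °C, 5% CO2. Viability judged by motility under light microscope. Live parasites counted in a Neubauer chamber. % inhibition relative to drug-free control. Two independent experiments.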

Row | SMILES | inhibition at 1 µM [%]
53 | CCCCCc1ccc(C(=O)N/N=C/c2ccc([N+](=O)[O-])o2)cc1 | 98.5
54 | CCCCCCCOc1ccc(C(=O)N/N=C/c2ccc([N+](=O)[O-])o2)cc1 | 98.5
55 | CCCCCCCc1ccc(C(=O)N/N=C/c2ccc([N+](=O)[O-])o2)cc1 | 98.5
56 | CCCCCC1CCC(C(=O)N/N=C/c2ccc([N+](=O)[O-])o2)CC1 (configuration not stated) | 98.5

System: Trypanosoma cruzi
Experiment: Antitrypanosomal activity against Trypanosoma cruzi Y Tc2 amastigotes infected in human U2OS cells up to 200 uM after 72 hrs by Draq5 staining based HCS analysis relative to control
Format: functional
Conditions: not given
Method in brief: as §2

Row | SMILES | Emax [%]
57 | CCCCCc1ccc(C(=O)N/N=C/c2ccc([N+](=O)[O-])o2)cc1 | 104
58 | CCCCCCCOc1ccc(C(=O)N/N=C/c2ccc([N+](=O)[O-])o2)cc1 | 98.3
59 | CCCCCCCc1ccc(C(=O)N/N=C/c2ccc([N+](=O)[O-])o2)cc1 | 103
60 | CCCCCC1CCC(C(=O)N/N=C/c2ccc([N+](=O)[O-])o2)CC1 (configuration not stated) | 103

System: U2OS
Experiment: Cytotoxicity against human U2OS cells assessed as effect on cell morphology at 1.56 uM after 72 hrs by HCS analysis
Format: cell-based
Conditions: not given

Row | SMILES | Activity
61 | CCCCCCCc1ccc(C(=O)N/N=C/c2ccc([N+](=O)[O-])o2)cc1 | Non-Toxic

System: Trypanosoma cruzi
Experiment: Antitrypanosomal activity against Trypanosoma cruzi Y Tc2 amastigotes infected in human U2OS cells at 0.39 uM after 72 hrs by Draq5 staining based HCS analysis
Format: functional, organism-based
Conditions: not given

Row | SMILES | Activity
62 | CCCCCCCc1ccc(C(=O)N/N=C/c2ccc([N+](=O)[O-])o2)cc1 | inactive

System: not listed separately
Experiment: Selectivity index, ratio of CC50 for cytotoxicity against human U2OS cells to IC50 for Trypanosoma cruzi Y Tc2 amastigotes infected in human U2OS cells
Format: toxicity, cell-based
Conditions: read-out: Ratio CC50/IC50
Method in brief: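 Ratio of U2OS CC50 to Y-strain amastigote IC50, both from the same 72 h Draq5-stained HCS assay in infected U2OS cells (2-fold series up to 200 μM, 1% DMSO).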

Row | SMILES | selectivity ratio
63 | CCCCCc1ccc(C(=O)N/N=C/c2ccc([N+](=O)[O-])o2)cc1 | > 208
64 | CCCCCCCOc1ccc(C(=O)N/N=C/c2ccc([N+](=O)[O-])o2)cc1 | > 227
65 | CCCCCCCc1ccc(C(=O)N/N=C/c2ccc([N+](=O)[O-])o2)cc1 | > 244
66 | CCCCCC1CCC(C(=O)N/N=C/c2ccc([N+](=O)[O-])o2)CC1 (configuration not stated) | > 120

System: Trypanosoma cruzi
Experiment: Potency index, ratio of benznidazole IC50 to compound IC50 for antitrypanosomal activity against Trypanosoma cruzi Colombiana Tc1 epimastigotes
Format: functional
Conditions: not given

Row | SMILES | Ratio IC50
67 | CCOC(=O)N/N=C/c1ccc([N+](=O)[O-])o1 | 25 - 30
